Data published in ChEMBL document CHEMBL3045640, “Synthesis and insecticidal activity of novel carbamate derivatives as potential dual-binding site acetylcholinesterase inhibitors” (J Agric Food Chem, 2010).

What was measured:
[1] = molecular target: Acetylcholinesterase (Musca domestica) (UniProt Q7YWJ9); experiment: Dual-site binding inhibition of AChE in Musca domestica (house fly) brain at 100 mg/l
[2] = molecular target: Acetylcholinesterase (Musca domestica) (UniProt Q7YWJ9); experiment: Ratio of MT IC50 to compound IC50 for AChE in Musca domestica (house fly) brain
[3] = system: Lipaphis erysimi; experiment: In vivo insecticidal activity against apterous adult stage of Lipaphis erysimi (mustard aphids) in chinese cabbage leaves assessed as mortality at 300 mg/l at 25 degC treated for 10 secs measured after 24 hr; type: functional
In short: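 Aphids were reared at 25 (±1) °C, 60 (±5)% RH and a 14 h photoperiod. Acetone stocks at 10 g/L were diluted with water containing 0.1% Triton X-100. Chinese cabbage leaf disks carrying 35 apterous adults were dipped for 10 s, dried, then held at 25 °C. Mortality was scored at 24 h against untreated controls. Three replicates were run, and corrected mortality was calculated.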

[4] = molecular target: Acetylcholinesterase (Musca domestica) (UniProt Q7YWJ9); experiment: Ratio of MH IC50 to compound IC50 for AChE in Musca domestica (house fly) brain
[5] = molecular target: Acetylcholinesterase (Musca domestica, UniProt Q7YWJ9); experiment: Dual-site binding inhibition of AChE in Musca domestica (house fly) brain; type: tissue-based
In short: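 Enzyme was prepared from heads of adult houseflies, females and males in a 1:1 ratio. The inhibition procedure followed previously reported methods.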

Sequence of Acetylcholinesterase (Q7YWJ9 whole entry): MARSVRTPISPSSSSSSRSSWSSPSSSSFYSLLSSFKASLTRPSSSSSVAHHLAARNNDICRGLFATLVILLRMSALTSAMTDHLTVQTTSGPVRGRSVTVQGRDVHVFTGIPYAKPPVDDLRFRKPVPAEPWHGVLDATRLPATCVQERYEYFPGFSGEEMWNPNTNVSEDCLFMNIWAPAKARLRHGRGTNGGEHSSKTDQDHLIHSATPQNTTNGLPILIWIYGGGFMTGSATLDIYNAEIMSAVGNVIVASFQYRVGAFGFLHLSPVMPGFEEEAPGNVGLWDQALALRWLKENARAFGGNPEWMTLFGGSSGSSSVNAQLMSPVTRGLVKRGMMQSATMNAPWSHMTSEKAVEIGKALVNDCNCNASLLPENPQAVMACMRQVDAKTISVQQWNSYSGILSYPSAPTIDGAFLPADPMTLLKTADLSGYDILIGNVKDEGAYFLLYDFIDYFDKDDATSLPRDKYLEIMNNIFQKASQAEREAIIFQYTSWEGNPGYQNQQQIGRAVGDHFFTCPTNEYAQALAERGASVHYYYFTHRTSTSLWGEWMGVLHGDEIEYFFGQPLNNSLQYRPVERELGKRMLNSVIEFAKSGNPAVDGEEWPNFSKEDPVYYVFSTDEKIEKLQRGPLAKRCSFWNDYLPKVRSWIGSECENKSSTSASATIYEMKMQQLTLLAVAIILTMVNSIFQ
Sequence of Acetylcholinesterase (Musca domestica) (Q7YWJ9 1-692): as the sequence (Q7YWJ9 whole entry) above

`CNC(=O)Oc1cccc(OC/C=C/COc2ccc([N+](=O)[O-])cc2)c1` showed an inhibition [1] of 45%.
For `CN(C)C(=O)Oc1ccccc1OC/C=C/COc1ccc(C(F)(F)F)cc1`, the inhibition [1] was 7%.
`CNC(=O)Oc1cccc(OCCOc2ccc(C(F)(F)F)cc2)c1` showed an inhibition [1] of 20%.
Molecule `CN(C)C(=O)Oc1ccccc1OCCCOc1ccc(C(F)(F)F)cc1` has an inhibition [1] of 25%.
`CN(C)C(=O)Oc1cccc(OCCOc2ccc(C(F)(F)F)cc2)c1` showed an inhibition [1] of 8%.
Work on `CNC(=O)Oc1ccccc1OCCCOc1ccc(C(F)(F)F)cc1` yielded an inhibition [1] of 25%.
For `CNC(=O)Oc1ccc(OCCOc2ccc(C(F)(F)F)cc2)cc1`, the inhibition [1] was 2%.
`CN(C)C(=O)Oc1ccc(OCCCOc2ccc(C(F)(F)F)cc2)cc1` showed an inhibition [1] of 1%.
`CN(C)C(=O)Oc1ccc(OCCCCOc2ccc(C(F)(F)F)cc2)cc1` was tested, and the inhibition [1] was 6%.
`CNC(=O)Oc1cccc(OCCCOc2ccc(C(F)(F)F)cc2)c1` gave a Ratio IC50 [2] of 1, a mortality at 300 µg/mL [3] of 85% and an inhibition [1] of 61%. For the same molecule, the Ratio IC50 [4] was 7 and the IC50 [5] was 105 µM.
With `CNC(=O)Oc1ccccc1OCCCCOc1ccc(C(F)(F)F)cc1` the inhibition [1] was 19%.
For `CNC(=O)Oc1cccc(OCCCCOc2ccc([N+](=O)[O-])cc2)c1`, the Ratio IC50 [2] was 3, the mortality at 300 µg/mL [3] was 92% and the inhibition [1] was 80%. The Ratio IC50 [4] was 17 and the IC50 [5] was 46 µM.
`CN(C)C(=O)Oc1cccc(OC/C=C/COc2ccc(C(F)(F)F)cc2)c1` gave an inhibition [1] of 13%.
With `CNC(=O)Oc1cccc(OCCCCOc2ccccc2OC)c1` the inhibition [1] was 46%.
With `CNC(=O)Oc1ccccc1OCCOc1ccc(C(F)(F)F)cc1` the inhibition [1] was 13%.
Molecule `CNC(=O)Oc1ccc(OCCCCOc2ccc(C(F)(F)F)cc2)cc1` has an inhibition [1] of 4%.
Molecule `CNC(=O)Oc1cccc(OCCCOc2ccc([N+](=O)[O-])cc2)c1` has a Ratio IC50 [2] of 2, a mortality at 300 µg/mL [3] of 89% and an inhibition [1] of 69%. The Ratio IC50 [4] was 11 and the IC50 [5] was 70 µM.
`CNC(=O)Oc1cccc(OCCCCOc2ccc(Cl)cc2)c1` gave an inhibition [1] of 30%.
For `CNC(=O)Oc1ccc(OCCCOc2ccc(C(F)(F)F)cc2)cc1`, the inhibition [1] was 2%.
In the case of `CN(C)C(=O)Oc1cccc(OCCCCOc2ccc(C(F)(F)F)cc2)c1`, the inhibition [1] is reported as 20%.
`CNC(=O)Oc1cccc(OCCCCOc2cccc([N+](=O)[O-])c2)c1` was tested, and the Ratio IC50 [2] was 12, the mortality at 300 µg/mL [3] was 98% and the inhibition [1] was 92%. For the same molecule, the Ratio IC50 [4] was 62 and the IC50 [5] was 12 µM.
For `CN(C)C(=O)Oc1ccccc1OCCCCOc1ccc(C(F)(F)F)cc1`, the inhibition [1] was 7%.
For `CN(C)C(=O)Oc1cccc(OCCCOc2ccc(C(F)(F)F)cc2)c1`, the inhibition [1] was 27%.
For `CNC(=O)Oc1cccc(OCCCCOc2ccccc2[N+](=O)[O-])c1`, the Ratio IC50 [2] was 2, the mortality at 300 µg/mL [3] was 93% and the inhibition [1] was 80%. The Ratio IC50 [4] was 13 and the IC50 [5] was 61 µM.
`CNC(=O)Oc1ccccc1` [PHENYL METHYLCARBAMATE] was tested, and the mortality at 300 µg/mL [3] was 76%, the inhibition [1] was 46% and the IC50 [5] was 766 µM.
With `CNC(=O)Oc1cccc(OCCCCOc2ccc(C(F)(F)F)cc2)c1` the Ratio IC50 [2] was 1, the mortality at 300 µg/mL [3] was 92% and the inhibition [1] was 62%. It also gave a Ratio IC50 [4] of 7 and an IC50 [5] of 107 µM.
With `CNC(=O)Oc1cccc(OC/C=C/COc2ccc(C(F)(F)F)cc2)c1` the inhibition [1] was 12%.
`CNC(=O)Oc1ccc(OC/C=C/COc2ccc(C(F)(F)F)cc2)cc1` gave an inhibition [1] of 3%.
For `CN(C)C(=O)Oc1ccccc1OCCOc1ccc(C(F)(F)F)cc1`, the inhibition [1] was 15%.
`CN(C)C(=O)Oc1ccc(OC/C=C/COc2ccc(C(F)(F)F)cc2)cc1` was tested, and the inhibition [1] was 0%.
`CNC(=O)Oc1ccccc1OC/C=C/COc1ccc(C(F)(F)F)cc1` gave an inhibition [1] of 17%.
With `CN(C)C(=O)Oc1ccc(OCCOc2ccc(C(F)(F)F)cc2)cc1` the inhibition [1] was 6%.
Work on `CNC(=O)Oc1cccc(C)c1` [METOLCARB] yielded a mortality at 300 µg/mL [3] of 97% and an IC50 [5] of 150 µM.
